Test results reported in ChEMBL document CHEMBL1142492 (J Med Chem, 2008).

How the values were obtained:
[1] = molecular target: Serine/threonine-protein kinase pim-1 (Homo sapiens) (UniProt P11309); experiment: Inhibition of PIM1 at 3 uM
[2] = molecular target: cAMP-dependent protein kinase catalytic subunit beta (Homo sapiens) (UniProt P22694); experiment: Inhibition of PKAC-beta at 3 uM
[3] = molecular target: SRSF protein kinase 2 (Homo sapiens) (UniProt P78362); experiment: Inhibition of SRPK2 at 3 uM
[4] = molecular target: Serine/threonine-protein kinase ULK3 (Homo sapiens) (UniProt Q6PHR2); experiment: Inhibition of ULK3 at 3 uM
[5] = molecular target: Mitogen-activated protein kinase 9 (Homo sapiens) (UniProt P45984); experiment: Inhibition of JNK2 at 3 uM
[6] = molecular target: Tyrosine-protein kinase Lck (Homo sapiens) (UniProt P06239); experiment: Inhibition of LCK at 3 uM
[7] = molecular target: Homeodomain-interacting protein kinase 1 (Homo sapiens) (UniProt Q86Z02); experiment: Inhibition of HIPK1 at 3 uM
[8] = molecular target: Serine/threonine-protein kinase MARK1 (Homo sapiens) (UniProt Q9P0L2); experiment: Inhibition of MARK1 at 3 uM
[9] = molecular target: Mitogen-activated protein kinase kinase kinase 9 (Homo sapiens) (UniProt P80192); experiment: Inhibition of MLK1 at 3 uM
[10] = molecular target: Mitogen-activated protein kinase kinase kinase 11 (Homo sapiens) (UniProt Q16584); experiment: Inhibition of MLK3 at 3 uM
[11] = molecular target: Macrophage-stimulating protein receptor (Homo sapiens) (UniProt Q04912); experiment: Inhibition of MST1R at 3 uM
[12] = molecular target: Serine/threonine-protein kinase 24 (Homo sapiens) (UniProt Q9Y6E0); experiment: Inhibition of MST3 at 3 uM
[13] = molecular target: Serine/threonine-protein kinase Nek7 (Homo sapiens) (UniProt Q8TDX7); experiment: Inhibition of NEK7 at 3 uM
[14] = molecular target: Serine/threonine-protein kinase PAK 3 (Homo sapiens) (UniProt O75914); experiment: Inhibition of PAK3 at 3 uM
[15] = molecular target: Serine/threonine-protein kinase PAK 4 (Homo sapiens) (UniProt O96013); experiment: Inhibition of PAK4 at 3 uM
[16] = molecular target: Cyclin-dependent kinase 18 (Homo sapiens) (UniProt Q07002); experiment: Inhibition of PCTK3 at 3 uM
[17] = molecular target: cAMP-dependent protein kinase catalytic subunit PRKX (Homo sapiens) (UniProt P51817); experiment: Inhibition of PRKX at 3 uM
[18] = molecular target: Protein-tyrosine kinase 2-beta (Homo sapiens) (UniProt Q14289); experiment: Inhibition of PTK2B at 3 uM
[19] = test system: Proto-oncogene tyrosine-protein kinase receptor Ret (Homo sapiens), P07949 [M918T]; experiment: Inhibition of RET M918T mutant at 3 uM
[20] = test system: Proto-oncogene tyrosine-protein kinase receptor Ret (Homo sapiens), P07949 [V804M]; experiment: Inhibition of RET V804M mutant at 3 uM
[21] = molecular target: Serine/threonine-protein kinase RIO2 (Homo sapiens) (UniProt Q9BVS4); experiment: Inhibition of RIOK2 at 3 uM
[22] = molecular target: Serine/threonine-protein kinase RIO3 (Homo sapiens) (UniProt O14730); experiment: Inhibition of RIOK3 at 3 uM
[23] = molecular target: Phosphorylase b kinase gamma catalytic chain, liver/testis isoform (Homo sapiens) (UniProt P15735); experiment: Inhibition of PHKG2 at 3 uM
[24] = test system: Phosphatidylinositol 4,5-bisphosphate 3-kinase catalytic subunit alpha isoform (Homo sapiens), P42336 [E545K]; experiment: Inhibition of PIK3CA E545K mutant at 3 uM
[25] = molecular target: Wee1-like protein kinase (Homo sapiens) (UniProt P30291); experiment: Inhibition of WEE1 at 3 uM
[26] = molecular target: Tyrosine-protein kinase Yes (Homo sapiens) (UniProt P07947); experiment: Inhibition of YES at 3 uM
CYP2C9 = CYP2C9 (Homo sapiens, UniProt P11712); experiment: Inhibition of human CYP2C9 at 10 uM; format: ADME
[27] = molecular target: Alpha-1B adrenergic receptor (Rattus norvegicus) (UniProt P15823); experiment: Inhibition of rat adrenergic Alpha-1B receptor at 3 uM
[28] = molecular target: Alpha-2A adrenergic receptor (Homo sapiens) (UniProt P08913); experiment: Inhibition of human adrenergic alpha2A receptor at 3 uM
[29] = molecular target: Type-1 angiotensin II receptor (Homo sapiens) (UniProt P30556); experiment: Inhibition of human AT1 receptor at 3 uM
In short: (§1)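 Counter-screen binding/enzyme panel at single 3 μM, n=2; results as percent inhibition. Species per target as listed (rat NMDA, GABAA sites; human receptors, transporters; rabbit ACE).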

[30] = molecular target: Endothelin receptor type B (Homo sapiens) (UniProt P24530); experiment: Inhibition of human endothelin ETB receptor at 3 uM; in short: as §1
hERG (KCNH2) = hERG (KCNH2) (Homo sapiens, UniProt Q12809); experiment: Inhibition of human ERG at 3 uM; in short: as §1
[31] = test system: Tyrosine-protein kinase ABL1 (Homo sapiens), P00519 [F317L]; experiment: Inhibition of ABL1 F317L mutant at 3 uM
[32] = test system: Tyrosine-protein kinase ABL1 (Homo sapiens), P00519 [Q252H]; experiment: Inhibition of ABL1 Q252H mutant at 3 uM
[33] = molecular target: Cyclin-dependent kinase 3 (Homo sapiens) (UniProt Q00526); experiment: Inhibition of CDK3 at 3 uM
[34] = molecular target: Tyrosine-protein kinase ABL2 (Homo sapiens) (UniProt P42684); experiment: Inhibition of ABL2 at 3 uM
[35] = molecular target: Serine/threonine-protein kinase B-raf (Homo sapiens) (UniProt P15056); experiment: Inhibition of BRAF at 3 uM
[36] = test system: Serine/threonine-protein kinase B-raf (Homo sapiens), P15056 [V600E]; experiment: Inhibition of BRAF V600E mutant at 3 uM
[37] = molecular target: Serine/threonine-protein kinase Chk2 (Homo sapiens) (UniProt O96017); experiment: Inhibition of CHEK2 at 3 uM
[38] = molecular target: Sodium-dependent noradrenaline transporter (Homo sapiens) (UniProt P23975); experiment: Inhibition of human NET at 3 uM; in short: as §1
[39] = molecular target: Casein kinase I isoform gamma-2 (Homo sapiens) (UniProt P78368); experiment: Inhibition of CSNK1G2 at 3 uM
[40] = molecular target: Death-associated protein kinase 1 (Homo sapiens) (UniProt P53355); experiment: Inhibition of DAPK1 at 3 uM
[41] = molecular target: Calcium/calmodulin-dependent protein kinase type II subunit beta (Homo sapiens) (UniProt Q13554); experiment: Inhibition of CAMK2B at 3 uM
[42] = molecular target: Calcium/calmodulin-dependent protein kinase type II subunit delta (Homo sapiens) (UniProt Q13557); experiment: Inhibition of CAMK2D at 3 uM
[43] = molecular target: Mitogen-activated protein kinase kinase kinase 12 (DLK) (Homo sapiens) (UniProt Q12852); experiment: Inhibition of DLK at 3 uM

Chain of Serine/threonine-protein kinase pim-1 (Homo sapiens) (P11309 whole entry, looked up): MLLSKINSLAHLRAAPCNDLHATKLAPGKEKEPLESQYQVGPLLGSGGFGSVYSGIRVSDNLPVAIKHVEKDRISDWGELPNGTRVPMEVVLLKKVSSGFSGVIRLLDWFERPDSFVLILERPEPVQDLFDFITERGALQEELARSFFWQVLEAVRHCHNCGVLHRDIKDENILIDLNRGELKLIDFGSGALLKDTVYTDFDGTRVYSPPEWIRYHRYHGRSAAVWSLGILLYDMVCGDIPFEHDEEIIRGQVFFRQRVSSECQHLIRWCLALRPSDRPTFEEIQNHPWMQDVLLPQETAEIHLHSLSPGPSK
Chain of Phosphorylase b kinase gamma catalytic chain, liver/testis isoform (Homo sapiens) (P15735 whole entry, canonical isoform): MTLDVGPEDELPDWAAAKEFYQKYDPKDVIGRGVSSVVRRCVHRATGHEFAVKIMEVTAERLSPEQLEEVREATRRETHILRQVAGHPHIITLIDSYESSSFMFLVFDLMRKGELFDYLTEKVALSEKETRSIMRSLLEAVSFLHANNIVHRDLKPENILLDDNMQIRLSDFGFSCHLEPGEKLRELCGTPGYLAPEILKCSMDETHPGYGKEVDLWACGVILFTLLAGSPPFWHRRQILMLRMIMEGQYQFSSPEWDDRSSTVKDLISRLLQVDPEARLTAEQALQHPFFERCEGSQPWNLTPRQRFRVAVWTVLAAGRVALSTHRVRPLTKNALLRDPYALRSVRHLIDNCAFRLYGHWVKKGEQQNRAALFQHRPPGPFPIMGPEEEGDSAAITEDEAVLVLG
Chain of Tyrosine-protein kinase Yes (Homo sapiens) (P07947 2-543 limits assumed): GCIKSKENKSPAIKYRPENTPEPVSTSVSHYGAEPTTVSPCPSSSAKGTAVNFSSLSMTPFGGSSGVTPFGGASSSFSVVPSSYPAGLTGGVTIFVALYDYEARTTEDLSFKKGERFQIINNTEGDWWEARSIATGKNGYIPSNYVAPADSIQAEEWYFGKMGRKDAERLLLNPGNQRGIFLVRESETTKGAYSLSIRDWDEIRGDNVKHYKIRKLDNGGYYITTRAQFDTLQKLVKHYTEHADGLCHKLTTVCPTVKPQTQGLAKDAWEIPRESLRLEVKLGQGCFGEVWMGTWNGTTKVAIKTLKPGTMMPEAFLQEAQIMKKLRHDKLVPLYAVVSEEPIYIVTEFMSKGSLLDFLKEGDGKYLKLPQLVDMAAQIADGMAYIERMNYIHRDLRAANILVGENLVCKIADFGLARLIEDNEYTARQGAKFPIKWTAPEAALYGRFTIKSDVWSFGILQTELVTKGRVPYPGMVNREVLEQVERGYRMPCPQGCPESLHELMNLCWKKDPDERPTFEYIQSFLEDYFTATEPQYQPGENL
Chain of Phosphatidylinositol 4,5-bisphosphate 3-kinase catalytic subunit alpha isoform (Homo sapiens), P42336 [E545K] (P42336 whole entry E545K, canonical isoform): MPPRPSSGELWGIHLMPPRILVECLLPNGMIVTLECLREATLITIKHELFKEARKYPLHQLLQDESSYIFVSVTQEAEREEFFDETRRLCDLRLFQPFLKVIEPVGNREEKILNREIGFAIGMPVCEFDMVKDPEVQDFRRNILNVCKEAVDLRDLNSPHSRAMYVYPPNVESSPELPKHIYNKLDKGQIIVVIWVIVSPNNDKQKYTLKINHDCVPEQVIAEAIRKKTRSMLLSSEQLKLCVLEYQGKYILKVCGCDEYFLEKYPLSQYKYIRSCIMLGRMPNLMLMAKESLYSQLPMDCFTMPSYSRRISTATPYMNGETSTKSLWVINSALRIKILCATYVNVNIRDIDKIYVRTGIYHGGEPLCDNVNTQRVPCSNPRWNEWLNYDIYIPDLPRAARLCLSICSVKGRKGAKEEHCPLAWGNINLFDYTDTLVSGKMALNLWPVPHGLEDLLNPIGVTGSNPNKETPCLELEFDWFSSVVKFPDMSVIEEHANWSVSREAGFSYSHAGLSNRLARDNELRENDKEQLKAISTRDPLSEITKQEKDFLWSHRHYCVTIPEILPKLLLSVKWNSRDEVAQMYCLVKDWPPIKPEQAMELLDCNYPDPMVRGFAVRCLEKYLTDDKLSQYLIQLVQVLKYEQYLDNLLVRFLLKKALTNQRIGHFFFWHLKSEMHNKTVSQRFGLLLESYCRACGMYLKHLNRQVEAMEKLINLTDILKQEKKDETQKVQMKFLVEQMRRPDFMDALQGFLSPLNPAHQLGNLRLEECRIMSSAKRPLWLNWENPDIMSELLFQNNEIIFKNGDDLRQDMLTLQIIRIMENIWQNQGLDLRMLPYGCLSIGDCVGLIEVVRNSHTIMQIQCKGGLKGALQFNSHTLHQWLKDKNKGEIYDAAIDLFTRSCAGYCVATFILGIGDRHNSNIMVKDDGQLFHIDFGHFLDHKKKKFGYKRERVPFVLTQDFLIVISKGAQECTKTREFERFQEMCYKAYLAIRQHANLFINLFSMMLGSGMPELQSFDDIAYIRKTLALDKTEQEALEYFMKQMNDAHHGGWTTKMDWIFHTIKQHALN
Chain of Serine/threonine-protein kinase B-raf (Homo sapiens) (P15056 whole entry): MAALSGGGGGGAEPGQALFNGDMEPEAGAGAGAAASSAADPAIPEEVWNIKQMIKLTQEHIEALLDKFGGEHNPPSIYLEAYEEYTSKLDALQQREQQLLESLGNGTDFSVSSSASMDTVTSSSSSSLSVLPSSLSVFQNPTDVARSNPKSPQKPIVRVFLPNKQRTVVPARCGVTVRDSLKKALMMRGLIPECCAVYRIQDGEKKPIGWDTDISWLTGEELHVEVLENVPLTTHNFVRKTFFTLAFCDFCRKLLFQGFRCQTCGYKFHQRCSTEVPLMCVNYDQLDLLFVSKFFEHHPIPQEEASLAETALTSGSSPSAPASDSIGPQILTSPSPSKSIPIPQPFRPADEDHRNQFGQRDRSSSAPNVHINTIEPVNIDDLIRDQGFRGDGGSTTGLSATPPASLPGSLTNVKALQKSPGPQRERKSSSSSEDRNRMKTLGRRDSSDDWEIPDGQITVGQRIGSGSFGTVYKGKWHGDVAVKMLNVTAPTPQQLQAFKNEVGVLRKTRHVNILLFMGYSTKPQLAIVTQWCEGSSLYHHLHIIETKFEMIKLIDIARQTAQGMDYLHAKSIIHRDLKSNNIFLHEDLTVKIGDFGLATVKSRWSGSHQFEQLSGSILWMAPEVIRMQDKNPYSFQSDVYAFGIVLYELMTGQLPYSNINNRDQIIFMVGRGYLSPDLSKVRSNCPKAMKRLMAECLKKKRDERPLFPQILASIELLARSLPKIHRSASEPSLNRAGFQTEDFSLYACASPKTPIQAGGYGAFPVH
Chain of SRSF protein kinase 2 (Homo sapiens) (P78362 whole entry, looked up): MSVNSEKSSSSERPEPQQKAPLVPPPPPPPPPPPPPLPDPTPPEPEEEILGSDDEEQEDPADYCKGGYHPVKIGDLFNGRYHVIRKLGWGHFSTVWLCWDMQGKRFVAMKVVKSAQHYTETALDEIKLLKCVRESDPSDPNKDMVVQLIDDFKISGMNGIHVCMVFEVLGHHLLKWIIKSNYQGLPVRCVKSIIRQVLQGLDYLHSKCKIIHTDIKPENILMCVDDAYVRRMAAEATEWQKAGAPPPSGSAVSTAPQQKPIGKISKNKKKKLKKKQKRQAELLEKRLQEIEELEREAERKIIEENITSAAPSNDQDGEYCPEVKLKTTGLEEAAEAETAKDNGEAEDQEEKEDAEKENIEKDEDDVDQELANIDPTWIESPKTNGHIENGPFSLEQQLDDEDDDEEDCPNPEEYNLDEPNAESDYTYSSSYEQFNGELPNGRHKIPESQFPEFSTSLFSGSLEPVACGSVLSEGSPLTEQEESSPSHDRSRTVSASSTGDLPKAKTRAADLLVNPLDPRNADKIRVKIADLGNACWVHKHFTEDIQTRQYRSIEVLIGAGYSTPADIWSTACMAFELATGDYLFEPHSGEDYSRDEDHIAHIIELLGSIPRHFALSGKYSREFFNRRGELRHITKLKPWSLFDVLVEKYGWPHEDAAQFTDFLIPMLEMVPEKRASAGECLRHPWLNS
Chain of Casein kinase I isoform gamma-2 (Homo sapiens) (P78368 whole entry, looked up, canonical isoform): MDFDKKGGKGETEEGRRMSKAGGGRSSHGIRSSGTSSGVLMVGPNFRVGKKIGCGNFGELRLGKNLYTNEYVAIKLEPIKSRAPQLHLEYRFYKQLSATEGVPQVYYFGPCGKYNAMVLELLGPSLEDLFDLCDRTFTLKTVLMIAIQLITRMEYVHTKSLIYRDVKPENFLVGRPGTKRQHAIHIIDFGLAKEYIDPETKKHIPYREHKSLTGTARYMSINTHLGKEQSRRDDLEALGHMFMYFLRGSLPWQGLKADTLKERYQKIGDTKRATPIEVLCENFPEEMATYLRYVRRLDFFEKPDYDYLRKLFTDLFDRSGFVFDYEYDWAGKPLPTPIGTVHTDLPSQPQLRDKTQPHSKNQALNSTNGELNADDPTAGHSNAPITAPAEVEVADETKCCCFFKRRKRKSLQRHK
Chain of Serine/threonine-protein kinase 24 (Homo sapiens) (Q9Y6E0 whole entry, looked up): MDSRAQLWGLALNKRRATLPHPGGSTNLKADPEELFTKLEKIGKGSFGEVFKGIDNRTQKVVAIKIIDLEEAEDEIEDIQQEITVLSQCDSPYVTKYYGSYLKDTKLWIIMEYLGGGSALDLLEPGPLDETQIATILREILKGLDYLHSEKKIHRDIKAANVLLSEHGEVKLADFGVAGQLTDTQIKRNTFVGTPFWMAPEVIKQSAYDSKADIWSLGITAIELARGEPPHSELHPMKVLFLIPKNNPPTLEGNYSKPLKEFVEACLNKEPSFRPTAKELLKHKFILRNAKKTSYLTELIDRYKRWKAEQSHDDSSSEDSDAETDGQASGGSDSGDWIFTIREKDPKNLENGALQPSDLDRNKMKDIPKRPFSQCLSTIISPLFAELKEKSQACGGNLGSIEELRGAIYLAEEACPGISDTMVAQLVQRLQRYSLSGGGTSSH
Chain of Serine/threonine-protein kinase Nek7 (Homo sapiens) (Q8TDX7 whole entry, looked up): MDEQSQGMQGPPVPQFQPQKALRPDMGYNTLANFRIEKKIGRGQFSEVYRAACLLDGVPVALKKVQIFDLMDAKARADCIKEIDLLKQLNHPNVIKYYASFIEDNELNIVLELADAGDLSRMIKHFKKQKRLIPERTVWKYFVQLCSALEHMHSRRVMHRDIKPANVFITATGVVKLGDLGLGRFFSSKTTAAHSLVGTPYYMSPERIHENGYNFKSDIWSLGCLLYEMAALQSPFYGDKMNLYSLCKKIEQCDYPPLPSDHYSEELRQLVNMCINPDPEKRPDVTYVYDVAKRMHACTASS

SMILES: CN(C)CCOc1cc(-c2cn[nH]c2)ccc1NC(=O)C1COc2ccccc2O1 (stereo not given) [SR-3677]
- inhibition [1]: < 10%
- inhibition [2]: < 10%
- inhibition [3]: < 10%
- inhibition [4]: < 10%
- inhibition [5]: < 10%
- inhibition [6]: < 10%
- inhibition [7]: < 10%
- inhibition [8]: < 10%
- inhibition [9]: < 10%
- inhibition [10]: < 10%
- inhibition [11]: < 10%
- inhibition [12]: < 10%
- inhibition [13]: < 10%
- inhibition [14]: < 10%
- inhibition [15]: < 10%
- inhibition [16]: < 10%
- inhibition [17]: < 10%
- inhibition [18]: < 10%
- inhibition [19]: < 10%
- inhibition [20]: < 10%
- inhibition [21]: < 10%
- inhibition [22]: < 10%
- inhibition [23]: < 10%
- inhibition [24]: < 10%
- inhibition [25]: < 10%
- inhibition [26]: < 10%
- inhibition at 10 µM (CYP2C9): 80%
- inhibition [27]: 68%
- inhibition [28]: 76%
- inhibition [29]: -1%
- inhibition [30]: -1%
- inhibition at 3 µM (hERG (KCNH2)): 31%
- inhibition [31]: < 10%
- inhibition [32]: < 10%
- inhibition [33]: < 10%
- inhibition [34]: < 10%
- inhibition [35]: < 10%
- inhibition [36]: < 10%
- inhibition [37]: < 10%
- inhibition [38]: 16%
- inhibition [39]: < 10%
- inhibition [40]: < 10%
- inhibition [41]: < 10%
- inhibition [42]: < 10%
- inhibition [43]: < 10%
